Results on 19 compounds are retold here after ChEMBL document CHEMBL1944553, “Structure-activity relationships of truncated C2- or C8-substituted adenosine derivatives as dual acting A₂A and A₃ adenosine receptor ligands” (J Med Chem, 2012).

By Ki is commonly meant the dissociation constant of the complex between target and ligand, obtained from inhibition or displacement. What is called inhibition is how much of the control response was suppressed. Usually EC50 stands for the concentration needed to bring the measured effect to its halfway point. One may read the Kb as the affinity of an antagonist, worked out from how it opposes an agonist.

The target in experiment [1] is T1, Adenosine receptor A2a (Homo sapiens, UniProt P29274). The experiment can be described thus: Displacement of [3H]CGS21680 from human adenosine A2A receptor expressed in HEK293 cells after 60 mins by […]. The experiment is classed as cell-based. A digest of the protocol: (§1)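 HEK-293 cells stably expressing human A2AAR. Membranes at 20 µg/tube were incubated with [3H]CGS21680 at 25 °C for 60 min in 50 mM Tris-HCl pH 7.4 with 10 mM MgCl2. Nonspecific binding was defined with 10 µM NECA, and reactions were stopped by GF/B filtration.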
T1 sequence (P29274 whole entry): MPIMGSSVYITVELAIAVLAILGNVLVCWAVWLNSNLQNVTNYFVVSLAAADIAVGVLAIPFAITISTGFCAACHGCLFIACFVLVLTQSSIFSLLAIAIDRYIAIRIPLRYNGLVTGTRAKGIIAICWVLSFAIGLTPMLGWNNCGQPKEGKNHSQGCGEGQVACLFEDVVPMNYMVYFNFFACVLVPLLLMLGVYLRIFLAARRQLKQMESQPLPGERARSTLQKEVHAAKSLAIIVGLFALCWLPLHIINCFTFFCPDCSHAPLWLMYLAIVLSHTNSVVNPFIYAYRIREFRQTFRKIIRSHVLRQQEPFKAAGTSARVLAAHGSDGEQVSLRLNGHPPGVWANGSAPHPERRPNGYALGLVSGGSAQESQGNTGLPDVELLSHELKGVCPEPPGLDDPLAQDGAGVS

Experiment [2] addresses T2, Adenosine receptor A3 (Homo sapiens) (UniProt P0DMS8).
T2 sequence (whole entry): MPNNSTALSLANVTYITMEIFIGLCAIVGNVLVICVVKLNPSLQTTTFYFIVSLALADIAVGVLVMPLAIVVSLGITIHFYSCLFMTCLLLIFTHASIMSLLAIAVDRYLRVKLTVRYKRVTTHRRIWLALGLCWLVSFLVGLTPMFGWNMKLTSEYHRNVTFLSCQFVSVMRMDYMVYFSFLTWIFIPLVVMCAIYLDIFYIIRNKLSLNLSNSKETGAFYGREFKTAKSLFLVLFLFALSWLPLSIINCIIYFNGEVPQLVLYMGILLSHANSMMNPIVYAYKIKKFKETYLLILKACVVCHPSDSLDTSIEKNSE
The experiment can be described thus: Displacement of [125I]I-AB-MECA from human adenosine A3 receptor expressed in CHO cells at 10 uM after 60 mins by gamma counting. The experiment is classed as cell-based. A digest of the protocol: (§2)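 hA3AR-CHO membranes (20 µg protein) with 0.5 nM [125I]I-AB-MECA and increasing ligand concentrations in 50 mM Tris-HCl pH 7.4, 10 mM MgCl2, 1 mM EDTA; 25 °C, 60 min. Nonspecific binding: 10 µM NECA. Filtered on GF/B, washed three times with ice-cold buffer, gamma-counted.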
(In general: Loss of bound radioactivity is the signal in a displacement assay; it reports binding, not function.)

Experiment [3] concerns the target T2, Adenosine receptor A3 (Homo sapiens). Kind of experiment: Partial agonist activity at human recombinant adenosine A3 receptor expressed in CHO cells assessed as inhibition of forskolin-stimulated cAMP production at 10 uM incubated for 30 mins prior to forskolin addition by enzyme immunoassay relative to C1-IB-MECA. The experiment is classed as functional, cell-based. (Cyclic AMP is a second messenger, typically raised through Gs and lowered through Gi signalling.)

Experiment [4] concerns the target T3, Adenosine receptor A1 (Homo sapiens) (UniProt P30542).
T3 sequence (whole entry): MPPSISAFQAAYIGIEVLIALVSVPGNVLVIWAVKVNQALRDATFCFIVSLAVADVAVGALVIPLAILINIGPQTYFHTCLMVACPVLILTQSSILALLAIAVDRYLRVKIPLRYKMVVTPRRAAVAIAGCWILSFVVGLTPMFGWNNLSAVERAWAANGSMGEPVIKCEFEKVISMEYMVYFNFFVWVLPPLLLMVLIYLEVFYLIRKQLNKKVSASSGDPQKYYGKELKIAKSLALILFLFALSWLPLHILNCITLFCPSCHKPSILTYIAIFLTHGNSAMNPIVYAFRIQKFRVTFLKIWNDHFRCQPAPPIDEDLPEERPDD
The experiment can be described thus: Displacement of [3H]R-PIA from human recombinant adenosine A1 receptor expressed in CHO cells at 10 uM after 60 mins by […]. The experiment is classed as cell-based. In a few lines:
(§3)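 Membranes (40 µg/tube) from CHO cells stably expressing human A1AR, incubated with 1 nM [3H]R-PIA at 25 °C for 60 min in 50 mM Tris-HCl pH 7.4 with 10 mM MgCl2. Nonspecific binding set with 10 µM NECA. GF/B filtration.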

A further experiment concerns the target T4, Adenosine receptor A3 (Homo sapiens, UniProt P0DMS8).
T4 sequence (P0DMS8 whole entry): T2 sequence (whole entry)
Kind of experiment: Displacement of [125I]I-AB-MECA from human adenosine A3 receptor expressed in CHO cells after 60 mins by gamma counting. It is filed as cell-based. A digest of the protocol: as §2

Experiment [5] concerns the target T1, Adenosine receptor A2a. Kind of experiment: Agonist activity at human recombinant adenosine A2A receptor expressed in CHO cells assessed as induction of cAMP production at 10 uM after 30 mins by enzyme immunoassay relative to NECA. It is filed as functional, cell-based.
Experiment [6] addresses T5, Adenosine receptor A2b (Homo sapiens) (UniProt P29275).
T5 sequence (whole entry): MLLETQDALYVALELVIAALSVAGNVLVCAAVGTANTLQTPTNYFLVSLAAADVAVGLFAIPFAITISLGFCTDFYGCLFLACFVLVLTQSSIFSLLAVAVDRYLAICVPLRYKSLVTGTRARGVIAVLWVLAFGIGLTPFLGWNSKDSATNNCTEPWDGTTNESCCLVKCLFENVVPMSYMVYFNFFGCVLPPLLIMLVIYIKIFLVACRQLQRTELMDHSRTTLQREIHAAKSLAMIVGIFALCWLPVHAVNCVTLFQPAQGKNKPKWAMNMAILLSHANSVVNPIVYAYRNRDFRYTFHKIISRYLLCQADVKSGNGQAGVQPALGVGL
The experiment can be described thus: Agonist activity at human recombinant adenosine A2B receptor expressed in CHO cells assessed as induction of cAMP production at 10 uM after 30 mins by immunoassay relative to NECA. The experiment is classed as functional, cell-based.

The subject of the next experiment is Rattus norvegicus. The experiment can be described thus: Antiinflammatory activity in Sprague-Dawley rat assessed as reduction in carrageenan-induced paw edema at 20 mg/kg, ip administered 30 mins before carrageenan challenge measured after 4 hrs by plethysmometer analysis. The experiment is classed as functional. Set-up: scale not given: the % may be the effect or the level left. Particulars: route intraperitoneal. In a few lines:
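Male Sprague-Dawley rats (140–160 g, 5 weeks), acclimatized one week. Compound at 20 mg/kg given ip in 5% cremophor/5% ethanol in PBS; vehicle as control. After 30 min, 0.1 mL 1% carrageenan in saline was injected subplantar into the right hind paw, with saline in the left. Paw volume was read by plethysmometer at 0–24 h, 4 h included. Mean ± SD, ANOVA.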
In general terms: In the carrageenan paw model, swelling and tenderness develop within hours.

Experiment [7] concerns the target T1, Adenosine receptor A2a. The experiment can be described thus: Displacement of [3H]CGS21680 from human adenosine A2A receptor expressed in HEK293 cells at 10 uM after 60 mins by […]. The experiment is classed as cell-based. In a few lines: as §1
The target in another experiment is T6, Adenosine receptor A1 (Homo sapiens, UniProt P30542).
T6 sequence (P30542 whole entry): T3 sequence (whole entry)
Kind of experiment: Displacement of [3H]R-PIA from human recombinant adenosine A1 receptor expressed in CHO cells after 60 mins by […]. The experiment is classed as cell-based. A digest of the protocol: as §3

Experiment [8] has as its target T1, Adenosine receptor A2a. Kind of experiment: Agonist activity at human recombinant adenosine A2A receptor expressed in CHO cells assessed as induction of cAMP production after 30 mins by immunoassay. The experiment is classed as functional, cell-based.
The target in experiment [9] is T2, Adenosine receptor A3 (Homo sapiens). The experiment can be described thus: Competitive antagonist activity at human recombinant adenosine A3 receptor expressed in CHO cells assessed as inhibition of C1-IB-MECA-induced cAMP production preincubated for 30 mins prior to forskolin addition by enzyme immunoassay. The experiment is classed as functional, cell-based.

On Adenosine receptor A2a [1], `CCCCCCc1nc(N)c2ncn([C@@H]3OC[C@@H](O)[C@H]3O)c2n1` showed a Ki of 2.16 µM. For the same compound, the inhibition in experiment [2] was determined as 39%; in experiment [3], 22.3%; in experiment [4] it was 10%.

As for `CCCC/C=C/c1nc(N)c2ncn([C@@H]3OC[C@@H](O)[C@H]3O)c2n1`, the Ki came out at 0.218 µM on Adenosine receptor A3 and 0.178 µM at Adenosine receptor A2a [1]. In addition, the Activity on Adenosine receptor A2a [5] was 83%; in [6] it was 1.8%. Further, the inhibition in experiment [3] is 42.6%; in [4] it was 31.9%.

`COc1ccc2c(c1)c(CC(=O)O)c(C)n2C(=O)c1ccc(Cl)cc1` [INDOMETHACIN]: in the experiment with Rattus norvegicus, the Activity is reported as 49.7%.

For the compound `CCCCCCc1nc2c(N)ncnc2n1[C@@H]1OC[C@@H](O)[C@H]1O`, the inhibition on Adenosine receptor A2a [7] came out at 5.8%; in experiment [2], 24.7%; in experiment [3], 12.9%; in experiment [4] it was 18.1%.

As to `CCCCC#Cc1nc(NCc2cccc(Br)c2)c2ncn([C@@H]3OC[C@@H](O)[C@H]3O)c2n1`, the affinity at Adenosine receptor A3 corresponds to a Ki of 0.067 µM. Further, the inhibition is 27% on Adenosine receptor A2a [7], 37.2% in experiment [3] and 12% in [4].

`CCCCC#Cc1nc(NCc2cccc(I)c2)c2ncn([C@@H]3OC[C@@H](O)[C@H]3O)c2n1` yielded a Ki on Adenosine receptor A3 of 0.22 µM. Also, the inhibition on Adenosine receptor A2a [7] was found to be 32%; in experiment [3], 31.5%; in experiment [4] it was 18%.

With `CCCC/C=C/c1nc2c(N)ncnc2n1[C@@H]1OC[C@@H](O)[C@H]1O`, the Ki on Adenosine receptor A3 came to 0.0942 µM; on Adenosine receptor A1, 0.5 µM. Besides, the inhibition on Adenosine receptor A2a [7] is 27.3%; in [3], 19.5%.

`CCCCC#Cc1nc(NCc2cccc(Br)c2)c2ncn([C@@H]3SC[C@@H](O)[C@H]3O)c2n1`: the figures for the Ki at Adenosine receptor A3 and on Adenosine receptor A2a [1] were 0.024 µM and 3.91 µM, respectively. Further, the results for the inhibition in experiment [3] and in experiment [4] were 25.2% and 12%, respectively.

On to `CCCCC#Cc1nc2c(N)ncnc2n1[C@@H]1SC[C@@H](O)[C@H]1O`, for which the Activity in experiment [6] amounted to 7%. Further, the inhibition in experiment [3] is 1.7%.

`CCCCC#Cc1nc(NCc2cccc(I)c2)c2ncn([C@@H]3SC[C@@H](O)[C@H]3O)c2n1`: the Ki at Adenosine receptor A3 was found to be 0.039 µM; on Adenosine receptor A2a [1], 4.89 µM. Further, the inhibition worked out at 40% in experiment [3] and 15% in experiment [4].

`CCCCC#Cc1nc(NCc2cccc(F)c2)c2ncn([C@@H]3SC[C@@H](O)[C@H]3O)c2n1` displayed a Ki at Adenosine receptor A3 of 0.15 µM. In addition, the inhibition at Adenosine receptor A2a [7] amounted to 46%; in [3] it was 47.6%; in [4], 24%.

Turning to `CCCC/C=C/c1nc2c(N)ncnc2n1[C@@H]1SC[C@@H](O)[C@H]1O`, the inhibition in [3] stood at 6.1%.

As for `CCCCC#Cc1nc(NCc2cccc(Cl)c2)c2ncn([C@@H]3SC[C@@H](O)[C@H]3O)c2n1`, the Ki is 0.024 µM on Adenosine receptor A3 and 3.73 µM at Adenosine receptor A2a [1]. The inhibition in experiment [3] is 47.2%; in [4], 25%.

Turning to `CCCCC#Cc1nc(N)c2ncn([C@@H]3OC[C@@H](O)[C@H]3O)c2n1`, the figures for the Ki on Adenosine receptor A3, on Adenosine receptor A1 and on Adenosine receptor A2a [1] were 0.138 µM, 0.74 µM and 0.0632 µM, respectively. The Activity on Adenosine receptor A2a [5] was 89.9%; in experiment [6], 1.9%. In addition, the EC50 at Adenosine receptor A2a [8] is 0.0803 µM. Moreover, the inhibition in experiment [3] was 17.4%.

For the compound `CCCCC#Cc1nc(NCc2cccc(F)c2)c2ncn([C@@H]3OC[C@@H](O)[C@H]3O)c2n1`, on Adenosine receptor A3, the affinity, expressed as Ki, was 0.57 µM. The figures for the inhibition (on Adenosine receptor A2a [7]; in experiment [3]; in experiment [4]) were 25%, 29.5% and 9%, respectively.

With `CCCCC#Cc1nc(N)c2ncn([C@@H]3SC[C@@H](O)[C@H]3O)c2n1`, the Activity in the experiment with Rattus norvegicus was 51.1%. Further, the inhibition in [3] was found to be 2.8%.

With `CCCCC#Cc1nc(NCc2cccc(Cl)c2)c2ncn([C@@H]3OC[C@@H](O)[C@H]3O)c2n1`, the Ki on Adenosine receptor A3 stood at 0.15 µM. Further, the inhibition on Adenosine receptor A2a [7] worked out at 42%; in [3], 39.7%; in experiment [4], 9%.

As for `CCCCC#Cc1nc2c(N)ncnc2n1[C@@H]1OC[C@@H](O)[C@H]1O`, the Ki on Adenosine receptor A3 was determined as 0.0317 µM; on Adenosine receptor A1 it was 0.29 µM. The inhibition worked out at 27.2% at Adenosine receptor A2a [7] and 24.5% in experiment [3].

For the compound `CCCC/C=C/c1nc(N)c2ncn([C@@H]3SC[C@@H](O)[C@H]3O)c2n1`, the Activity at Adenosine receptor A2a [5] amounted to 109%; in experiment [6], 3.6%. Further, the Kb in [9] came to 0.0239 µM. Further, at Adenosine receptor A2a [8], the 50% effective concentration (EC50) turned out to be 0.0206 µM. For the same compound, the inhibition in experiment [3] came to 10.7%.
